Data as given in ChEMBL document CHEMBL5724801, “EUbOPEN Chemogenomics Library - Multiplex” (2024).
Values joined by “and” are separate entries in the source; they are usually repeats but may differ in a detail not shown here. Equal entries are not always repeated.

Test system: HEK-293T
Experiment: Multiplex assay against HEK293T
Type: toxicity, cell-based
Conditions: human
Outline: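 Phenotypes for tubulin, mitochondrial mass and membrane permeability are expressed as per cents of healthy-nucleus cells. Cells were stained live at seeding with Hoechst33342, BioTracker Green Microtubule Cytoskeleton Dye, MitoTracker Red and Annexin V Alexa Fluor 680, then imaged after compound addition on a CQ1 microscope at 37°C and 5% CO2. Machine-learning gating in CellPathfinder separated Hoechst high-intensity objects from normal cells, divided normal cells by nuclear state (healthy, pyknosed, fragmented) and divided pyknosed cells into mitotic or apoptotic.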

[1] = 12 h, 1 µM, compound concentration 1 uM
[2] = 12 h, 10 µM, compound concentration 10 uM
[3] = 24 h, 1 µM, compound concentration 1 uM
[4] = 24 h, 10 µM, compound concentration 10 uM
[5] = 48 h, 1 µM, compound concentration 1 uM
[6] = 48 h, 10 µM, compound concentration 10 uM

With `CN(C)CCOc1ccc(/C(=C(/CCCO)c2ccccc2)c2ccc(O)cc2)cc1` the “Population Apoptotic (%)” value [1] was 11.33% and 11.76%, the “Population Fragmented Nuclei (%)” value [1] was 1.07% and 2.99% and the “Population Hoechst High Intensity Objects (%)” value [1] was 0%. For the same compound, the “Population Membrane Permeable-Phenotype (%)” value [1] was 0.91% and 0%, the “Population Mitochondria Different-Phenotype (%)” value [1] was 37.73% and 15.38% and the “Population Mitotic Cells (%)” value [1] was 88.67% and 88.24%. The “Population Normal (%)” value [1] was 100%, the “Population Pyknosed Nuclei (%)” value [1] was 40.11% and 81.44% and the “Total Cell Count” value [1] was 374 and 167. For the same compound, the “Population Apoptotic (%)” value [2] was 12.57% and 17.97%, the “Population Fragmented Nuclei (%)” value [2] was 0.31% and 2.14% and the “Population Hoechst High Intensity Objects (%)” value [2] was 0%. The “Population Membrane Permeable-Phenotype (%)” value [2] was 0%, the “Population Mitochondria Different-Phenotype (%)” value [2] was 37.01% and 22.22% and the “Population Mitotic Cells (%)” value [2] was 87.43% and 82.03%. The “Population Normal (%)” value [2] was 100%, the “Population Pyknosed Nuclei (%)” value [2] was 59.87% and 91.43% and the “Population Tubulin-Different-Phenotype (%)” value [2] was 44.09% and 66.67%. The “Total Cell Count” value [2] was 319 and 140, the “Population Apoptotic (%)” value [3] was 20.61% and 15.97% and the “Population Fragmented Nuclei (%)” value [3] was 0.56% and 3.01%. The “Population Healthy Nuclei (%)” value [3] was 68.54% and 25.3%, the “Population Hoechst High Intensity Objects (%)” value [3] was 0.37% and 0% and the “Population Membrane Permeable-Phenotype (%)” value [3] was 1.09% and 2.38%. The “Population Mitochondria Different-Phenotype (%)” value [3] was 18.85% and 28.57%, the “Population Mitotic Cells (%)” value [3] was 79.39% and 84.03% and the “Population Normal (%)” value [3] was 99.63% and 100%. For the same compound, the “Population Pyknosed Nuclei (%)” value [3] was 30.9% and 71.69%, the “Population Tubulin-Different-Phenotype (%)” value [3] was 22.68% and 21.43% and the “Population Apoptotic (%)” value [4] was 44.56% and 45.71%. The “Population Fragmented Nuclei (%)” value [4] was 1.1% and 3.91%, the “Population Hoechst High Intensity Objects (%)” value [4] was 0% and the “Population Membrane Permeable-Phenotype (%)” value [4] was 1.19% and 5.56%. For the same compound, the “Population Mitochondria Different-Phenotype (%)” value [4] was 45.83% and 33.33%, the “Population Mitotic Cells (%)” value [4] was 55.44% and 54.29% and the “Population Normal (%)” value [4] was 100%. For the same compound, the “Population Pyknosed Nuclei (%)” value [4] was 52.88% and 82.03%, the “Population Tubulin-Different-Phenotype (%)” value [4] was 79.76% and 72.22% and the “Total Cell Count” value [4] was 365 and 128. The “Population Apoptotic (%)” value [5] was 11.64% and 29.47%, the “Population Fragmented Nuclei (%)” value [5] was 1.39% and 0.98% and the “Population Healthy Nuclei (%)” value [5] was 85.94% and 52.45%. For the same compound, the “Population Hoechst High Intensity Objects (%)” value [5] was 0.26% and 0%, the “Population Membrane Permeable-Phenotype (%)” value [5] was 6.57% and 1.87% and the “Population Mitochondria Different-Phenotype (%)” value [5] was 21.52% and 41.12%. The “Population Mitotic Cells (%)” value [5] was 88.36% and 70.53%, the “Population Normal (%)” value [5] was 99.74% and 100% and the “Population Apoptotic (%)” value [6] was 39.36% and 66.67%. The “Population Fragmented Nuclei (%)” value [6] was 0.98% and 2.22%, the “Population Hoechst High Intensity Objects (%)” value [6] was 1.92% and 1.46% and the “Population Membrane Permeable-Phenotype (%)” value [6] was 1.57% and 0%. For the same compound, the “Population Mitochondria Different-Phenotype (%)” value [6] was 81.82% and 77.78%, the “Population Mitotic Cells (%)” value [6] was 60.64% and 33.33% and the “Population Normal (%)” value [6] was 98.08% and 98.54%. For the same compound, the “Population Pyknosed Nuclei (%)” value [6] was 36.72% and 77.78%.
For `COc1ccc(-n2c(C)c([N+](=O)[O-])c3ccc(O)cc32)cc1`, the “Population Apoptotic (%)” value [1] was 6.21% and 10.43%, the “Population Fragmented Nuclei (%)” value [1] was 1.16% and 7.69% and the “Population Hoechst High Intensity Objects (%)” value [1] was 0%. The “Population Membrane Permeable-Phenotype (%)” value [1] was 1.02% and 0%, the “Population Mitochondria Different-Phenotype (%)” value [1] was 36.04% and 17.65% and the “Population Mitotic Cells (%)” value [1] was 93.79% and 89.57%. For the same compound, the “Population Normal (%)” value [1] was 100%, the “Population Pyknosed Nuclei (%)” value [1] was 41.91% and 80.42% and the “Total Cell Count” value [1] was 346 and 143. For the same compound, the “Population Apoptotic (%)” value [2] was 9.49% and 17.86%, the “Population Fragmented Nuclei (%)” value [2] was 2.91% and 1.47% and the “Population Hoechst High Intensity Objects (%)” value [2] was 0.24% and 0.73%. The “Population Membrane Permeable-Phenotype (%)” value [2] was 0.41% and 0%, the “Population Mitochondria Different-Phenotype (%)” value [2] was 38.27% and 18.18% and the “Population Mitotic Cells (%)” value [2] was 90.51% and 82.14%. For the same compound, the “Population Normal (%)” value [2] was 99.76% and 99.27%, the “Population Pyknosed Nuclei (%)” value [2] was 38.26% and 82.35% and the “Population Apoptotic (%)” value [3] was 11.43% and 19%. The “Population Fragmented Nuclei (%)” value [3] was 1.47% and 4.73%, the “Population Healthy Nuclei (%)” value [3] was 72.84% and 27.7% and the “Population Hoechst High Intensity Objects (%)” value [3] was 0%. The “Population Membrane Permeable-Phenotype (%)” value [3] was 0.76% and 2.44%, the “Population Mitochondria Different-Phenotype (%)” value [3] was 19.9% and 19.51% and the “Population Mitotic Cells (%)” value [3] was 88.57% and 81%. The “Population Normal (%)” value [3] was 100%, the “Population Pyknosed Nuclei (%)” value [3] was 25.69% and 67.57% and the “Population Apoptotic (%)” value [4] was 20% and 19.35%. For the same compound, the “Population Fragmented Nuclei (%)” value [4] was 2.53% and 2.65%, the “Population Healthy Nuclei (%)” value [4] was 71.03% and 35.76% and the “Population Hoechst High Intensity Objects (%)” value [4] was 0% and 0.66%. For the same compound, the “Population Membrane Permeable-Phenotype (%)” value [4] was 0.97% and 1.85%, the “Population Mitochondria Different-Phenotype (%)” value [4] was 27.18% and 12.96% and the “Population Mitotic Cells (%)” value [4] was 80% and 80.65%. The “Population Normal (%)” value [4] was 100% and 99.34%, the “Population Pyknosed Nuclei (%)” value [4] was 26.44% and 61.59% and the “Population Tubulin-Different-Phenotype (%)” value [4] was 27.51% and 11.11%. The “Total Cell Count” value [4] was 435 and 152, the “Population Apoptotic (%)” value [5] was 9.35% and 22.41% and the “Population Fragmented Nuclei (%)” value [5] was 2.61% and 2.72%. The “Population Healthy Nuclei (%)” value [5] was 87.04% and 65.76%, the “Population Hoechst High Intensity Objects (%)” value [5] was 0.1% and 0% and the “Population Membrane Permeable-Phenotype (%)” value [5] was 3.78% and 1.65%. For the same compound, the “Population Mitochondria Different-Phenotype (%)” value [5] was 21% and 23.97%, the “Population Mitotic Cells (%)” value [5] was 90.65% and 77.59% and the “Population Normal (%)” value [5] was 99.9% and 100%. The “Population Apoptotic (%)” value [6] was 17.07% and 21.57%, the “Population Fragmented Nuclei (%)” value [6] was 3.71% and 2.48% and the “Population Healthy Nuclei (%)” value [6] was 84.59% and 65.84%. For the same compound, the “Population Hoechst High Intensity Objects (%)” value [6] was 0.14% and 0%, the “Population Membrane Permeable-Phenotype (%)” value [6] was 5.23% and 1.89% and the “Population Mitochondria Different-Phenotype (%)” value [6] was 33.9% and 25.47%. The “Population Mitotic Cells (%)” value [6] was 82.93% and 78.43%, the “Population Normal (%)” value [6] was 99.86% and 100% and the “Population Pyknosed Nuclei (%)” value [6] was 11.7% and 31.68%.
In the case of `CN(C)Cc1cccc(NC(=C2C(=O)Nc3cc(C(N)=O)ccc32)c2ccccc2)c1`, the “Population Apoptotic (%)” value [1] is reported as 11.04% and 8.47%, the “Population Fragmented Nuclei (%)” value [1] is reported as 2.49% and 2.04% and the “Population Hoechst High Intensity Objects (%)” value [1] is reported as 0.28% and 0%. The “Population Membrane Permeable-Phenotype (%)” value [1] was 0.51% and 7.69%, the “Population Mitochondria Different-Phenotype (%)” value [1] was 22.73% and 15.38% and the “Population Mitotic Cells (%)” value [1] was 88.96% and 91.53%. For the same compound, the “Population Normal (%)” value [1] was 99.72% and 100%, the “Population Pyknosed Nuclei (%)” value [1] was 42.66% and 80.27% and the “Total Cell Count” value [1] was 362 and 147. The “Population Apoptotic (%)” value [2] was 15.53% and 28.8%, the “Population Fragmented Nuclei (%)” value [2] was 3.04% and 4.44% and the “Population Healthy Nuclei (%)” value [2] was 56.2% and 26.11%. For the same compound, the “Population Hoechst High Intensity Objects (%)” value [2] was 0.25% and 0%, the “Population Membrane Permeable-Phenotype (%)” value [2] was 0.45% and 2.13% and the “Population Mitochondria Different-Phenotype (%)” value [2] was 20.72% and 17.02%. The “Population Mitotic Cells (%)” value [2] was 84.47% and 71.2%, the “Population Normal (%)” value [2] was 99.75% and 100% and the “Population Pyknosed Nuclei (%)” value [2] was 40.76% and 69.44%. For the same compound, the “Population Tubulin-Different-Phenotype (%)” value [2] was 14.86% and 40.43%, the “Total Cell Count” value [2] was 396 and 180 and the “Population Apoptotic (%)” value [3] was 13.33% and 15.56%. The “Population Fragmented Nuclei (%)” value [3] was 0.9% and 4.61%, the “Population Healthy Nuclei (%)” value [3] was 77.6% and 36.18% and the “Population Hoechst High Intensity Objects (%)” value [3] was 0.18% and 0.65%. For the same compound, the “Population Membrane Permeable-Phenotype (%)” value [3] was 1.39% and 1.82%, the “Population Mitochondria Different-Phenotype (%)” value [3] was 9.47% and 14.55% and the “Population Mitotic Cells (%)” value [3] was 86.67% and 84.44%. The “Population Normal (%)” value [3] was 99.82% and 99.35%, the “Population Pyknosed Nuclei (%)” value [3] was 21.51% and 59.21% and the “Population Tubulin-Different-Phenotype (%)” value [3] was 13.16% and 7.27%. The “Population Apoptotic (%)” value [4] was 26.06% and 39.09%, the “Population Fragmented Nuclei (%)” value [4] was 1.76% and 3.57% and the “Population Healthy Nuclei (%)” value [4] was 66.02% and 40.31%. The “Population Hoechst High Intensity Objects (%)” value [4] was 0.19% and 0%, the “Population Membrane Permeable-Phenotype (%)” value [4] was 0.89% and 0% and the “Population Mitochondria Different-Phenotype (%)” value [4] was 22.78% and 25.32%. For the same compound, the “Population Mitotic Cells (%)” value [4] was 73.94% and 60.91%, the “Population Normal (%)” value [4] was 99.81% and 100% and the “Population Pyknosed Nuclei (%)” value [4] was 32.23% and 56.12%. The “Population Tubulin-Different-Phenotype (%)” value [4] was 32.25% and 18.99%, the “Total Cell Count” value [4] was 513 and 196 and the “Population Apoptotic (%)” value [5] was 10.07% and 19.05%. For the same compound, the “Population Fragmented Nuclei (%)” value [5] was 1.84% and 0.58%, the “Population Healthy Nuclei (%)” value [5] was 85.36% and 62.57% and the “Population Hoechst High Intensity Objects (%)” value [5] was 0%. The “Population Membrane Permeable-Phenotype (%)” value [5] was 5.39% and 0.93%, the “Population Mitochondria Different-Phenotype (%)” value [5] was 17.15% and 29.91% and the “Population Mitotic Cells (%)” value [5] was 89.93% and 80.95%. For the same compound, the “Population Normal (%)” value [5] was 100%, the “Population Pyknosed Nuclei (%)” value [5] was 12.8% and 36.84% and the “Population Apoptotic (%)” value [6] was 19.7% and 35.71%. The “Population Fragmented Nuclei (%)” value [6] was 2.75% and 2.37%, the “Population Healthy Nuclei (%)” value [6] was 80.73% and 58.89% and the “Population Hoechst High Intensity Objects (%)” value [6] was 0.12% and 0.39%. The “Population Membrane Permeable-Phenotype (%)” value [6] was 4.19% and 2.01%, the “Population Mitochondria Different-Phenotype (%)” value [6] was 43.1% and 38.26% and the “Population Mitotic Cells (%)” value [6] was 80.3% and 64.29%. For the same compound, the “Population Normal (%)” value [6] was 99.88% and 99.61% and the “Population Pyknosed Nuclei (%)” value [6] was 16.52% and 38.74%.
